Laboratory results from ChEMBL document CHEMBL3611977, “Synthesis, pharmacological evaluation and docking studies of pyrrole structure-based CB2 receptor antagonists” (Eur J Med Chem, 2015).
The source made the active and inactive calls. The calls are words filed in the database; no cut-off is given here.

What was measured:
Cannabinoid receptor 1 = Cannabinoid receptor 1 (Homo sapiens, UniProt P21554); test: Displacement of [3H]-CP55940 from human CB1 receptor transfected in HEK293EBNA cell membranes after 90 mins by liquid scintillation counting analysis; parameters: species or system HEK293-EBNA
Cannabinoid receptor 2 [1] = target: T1, Cannabinoid receptor 2 (Homo sapiens, UniProt P34972); test: Displacement of [3H]-CP55940 from human CB2 receptor transfected in HEK293EBNA cell membranes after 90 mins by liquid scintillation counting analysis; parameters: species or system HEK293-EBNA
In short: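 Human CB2-transfected HEK293EBNA membranes (about 0.18 mg/mL protein) in Tris-HCl with EDTA, MgCl₂ and fatty-acid-free BSA, pH 7.4. Compounds were pre-screened at a single concentration, with full curves only if displacement exceeded 50%. Ki from iterative curve fitting, three independent experiments in triplicate.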

[2] = target: Cannabinoid receptor 2 (Mus musculus) (UniProt P47936); test: Antagonist/inverse agonist activity at CB2 receptor in mouse BV-2 cells assessed as inhibition of WIN55,212-2-mediated attenuation of LPS-induced PGE2 release at 10 fold Ki after 16 hrs by ELISA immunoassay; type: cell-based
In short: (§1)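 Mouse BV-2 microglia plated at 5 × 10⁵ cells/well on poly-L-ornithine and grown overnight in DMEM with 10% FBS at 37 °C and 5% CO₂. The medium was switched to 1% FBS 1 h before treatment. Cells were then given LPS (E. coli 055:B5) for 16 h, alone or with test compound, and PGE2 release was measured. Data were analysed by one-way ANOVA.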

[3] = target: Cannabinoid receptor 2 (Mus musculus) (UniProt P47936); test: Antagonist/inverse agonist activity at CB2 receptor in mouse BV-2 cells assessed as LPS-induced PGE2 relaese at 10 fold Ki after 16 hrs by ELISA immunoassay; type: cell-based; in short: as §1
Cannabinoid receptor 2 [4] = target: T1, Cannabinoid receptor 2; test: Antagonist/inverse agonist activity at human CB2 receptor transfected in Chem4 cell membranes after 30 mins by [35S]-GTPgammaS binding assay; type: functional
In short: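 Purchased CB2R-containing membranes in 20 mM HEPES with 100 mM NaCl and 10 mM MgCl₂, pH 7.4. Compound was added from 10⁻¹¹ to 10⁻⁵ M together with 30 nM CP55,940 and incubated 30 min at 30 °C. Non-specific signal was defined with unlabelled GTPγS. The reaction was stopped by GF/C filtration with phosphate-buffer washes, then scintillation counting.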

[5] = target: Cannabinoid receptor 2 (Mus musculus) (UniProt P47936); test: Antagonist/inverse agonist activity at CB2 receptor in mouse BV-2 cells assessed as LPS-induced PGE2 relaese at 10 fold Ki after 16 hrs by ELISA immunoassay in presence of CB2R antagonist SR144528; type: cell-based; in short: as §1
[6] = target: Cannabinoid receptor 2 (Mus musculus) (UniProt P47936); details: BV-2, 10 uM

Cannabinoid receptor 1, sequence (P21554 whole entry): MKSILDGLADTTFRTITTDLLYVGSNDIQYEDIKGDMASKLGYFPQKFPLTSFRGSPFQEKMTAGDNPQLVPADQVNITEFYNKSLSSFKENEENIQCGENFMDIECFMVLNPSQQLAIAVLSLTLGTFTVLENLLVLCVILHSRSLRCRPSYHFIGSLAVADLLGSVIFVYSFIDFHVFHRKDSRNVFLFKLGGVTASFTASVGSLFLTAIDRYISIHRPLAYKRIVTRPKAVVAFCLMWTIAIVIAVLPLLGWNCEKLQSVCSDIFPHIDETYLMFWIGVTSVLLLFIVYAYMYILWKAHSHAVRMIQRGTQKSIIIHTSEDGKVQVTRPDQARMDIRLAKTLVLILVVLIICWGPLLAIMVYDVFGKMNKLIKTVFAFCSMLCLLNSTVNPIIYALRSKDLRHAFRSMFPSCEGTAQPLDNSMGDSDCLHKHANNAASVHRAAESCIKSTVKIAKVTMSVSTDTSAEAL
Cannabinoid receptor 2 (Mus musculus), sequence (P47936 whole entry): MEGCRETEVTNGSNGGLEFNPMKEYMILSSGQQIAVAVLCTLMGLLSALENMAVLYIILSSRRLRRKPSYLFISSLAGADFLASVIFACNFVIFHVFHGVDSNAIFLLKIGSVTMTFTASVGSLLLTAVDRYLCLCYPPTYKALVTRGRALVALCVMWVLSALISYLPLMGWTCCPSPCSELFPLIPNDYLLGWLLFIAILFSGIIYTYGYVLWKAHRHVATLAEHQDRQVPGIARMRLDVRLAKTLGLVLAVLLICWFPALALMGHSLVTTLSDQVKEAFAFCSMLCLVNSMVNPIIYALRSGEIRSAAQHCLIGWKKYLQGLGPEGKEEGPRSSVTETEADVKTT
T1 sequence (P34972 whole entry): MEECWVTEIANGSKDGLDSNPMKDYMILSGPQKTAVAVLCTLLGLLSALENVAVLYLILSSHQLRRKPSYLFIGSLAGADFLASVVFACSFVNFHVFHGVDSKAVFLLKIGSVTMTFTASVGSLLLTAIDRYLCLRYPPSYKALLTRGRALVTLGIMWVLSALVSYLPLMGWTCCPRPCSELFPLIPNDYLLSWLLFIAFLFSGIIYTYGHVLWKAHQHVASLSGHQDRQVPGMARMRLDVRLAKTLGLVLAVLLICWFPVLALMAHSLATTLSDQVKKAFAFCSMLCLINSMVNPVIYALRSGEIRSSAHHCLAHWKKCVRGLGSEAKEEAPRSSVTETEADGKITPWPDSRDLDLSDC

For `Cc1ccc(Cn2cc(CN3CCN(c4ccc(Cl)c(Cl)c4)CC3)cc2-c2ccc(Cl)c(C)c2)cc1`, the Ki (Cannabinoid receptor 1) was > 5 µM and the Ki (Cannabinoid receptor 2 [1]) was > 5 µM.

With `Cc1ccc(Cn2cc(C(=O)N[C@H](C)C3CCCCC3)cc2-c2ccc(Cl)c(C)c2)cc1` the Ki (Cannabinoid receptor 1) was > 5 µM and the Ki (Cannabinoid receptor 2 [1]) was > 5 µM.

For `Cc1ccc(Cn2cc(C(=O)N[C@@H]3C(C)(C)C4CC[C@@]3(C)C4)cc2-c2ccc(Cl)c(C)c2)cc1`, the inhibition [2] was “Active”, the inhibition [3] was “Active” and the IC50 (Cannabinoid receptor 2 [4]) was 0.171 µM. For the same compound, the Ki (Cannabinoid receptor 1) was 1.47 µM, the Ki (Cannabinoid receptor 2 [1]) was 0.0057 µM and the inhibition [5] was “Active”.

In the case of `Cc1ccc(Cn2cc(CN[C@@H]3C(C)(C)C4CC[C@@]3(C)C4)cc2-c2ccc(Cl)c(C)c2)cc1`, the Ki (Cannabinoid receptor 2 [1]) is reported as 0.343 µM.

`Cc1ccc(Cn2cc(C(=O)N3CCCCC3)cc2-c2ccc(Cl)c(C)c2)cc1` showed a Ki (Cannabinoid receptor 1) of 3.07 µM and a Ki (Cannabinoid receptor 2 [1]) of 0.106 µM.

With `Cc1ccc(Cn2cc(C(=O)N[C@H]3C[C@@H](C)CC[C@@H]3C(C)C)cc2-c2ccc(Cl)c(C)c2)cc1` the Ki (Cannabinoid receptor 1) was > 5 µM and the Ki (Cannabinoid receptor 2 [1]) was 1.1 µM.

With `Cc1ccc(Cn2cc(C(=O)N[C@@H]3C[C@@H]4C[C@H]([C@H]3C)C4(C)C)cc2-c2ccc(Cl)c(C)c2)cc1` the Ki (Cannabinoid receptor 2 [1]) was > 5 µM.

In the case of `Cc1ccc(Cn2cc(C(=O)NN3CCCCCC3)cc2-c2ccc(Cl)c(C)c2)cc1`, the Ki (Cannabinoid receptor 1) is reported as > 5 µM and the Ki (Cannabinoid receptor 2 [1]) is reported as 0.575 µM.

With `Cc1ccc(Cn2cc(C(=O)N[C@@H](C)C3CCCCC3)cc2-c2ccc(Cl)c(C)c2)cc1` the Ki (Cannabinoid receptor 2 [1]) was 0.492 µM.

With `Cc1ccc(Cn2cc(C(=O)NC34CC5CC(CC(C5)C3)C4)cc2-c2ccc(Cl)c(C)c2)cc1` the Ki (Cannabinoid receptor 1) was > 5 µM and the Ki (Cannabinoid receptor 2 [1]) was > 5 µM.

`Cc1ccc(Cn2cc(C(=O)NC[C@@H]3CCC4C[C@@H]3C4(C)C)cc2-c2ccc(Cl)c(C)c2)cc1` was tested, and the inhibition [2] was “Active”, the inhibition [3] was “Active” and the IC50 (Cannabinoid receptor 2 [4]) was 1.82 µM. For the same compound, the Ki (Cannabinoid receptor 1) was > 5 µM, the Ki (Cannabinoid receptor 2 [1]) was 0.0722 µM and the inhibition [5] was “Active”.

`Cc1ccc(Cn2nc(C(=O)N[C@@H]3CC4CC[C@@]3(C)C4(C)C)cc2-c2ccc(Cl)c(C)c2)cc1` showed a Ki (Cannabinoid receptor 2 [1]) of 0.0072 µM.

`Cc1ccc(Cn2cc(C(=O)NCC34CC5CC(CC(C5)C3)C4)cc2-c2ccc(Cl)c(C)c2)cc1` was tested, and the Ki (Cannabinoid receptor 1) was > 5 µM and the Ki (Cannabinoid receptor 2 [1]) was > 5 µM.

With `Cc1ccc(Cn2cc(C(=O)N[C@@H]3CC4CC[C@@]3(C)C4(C)C)cc2-c2ccc(Cl)c(C)c2)cc1` the Ki (Cannabinoid receptor 1) was 0.368 µM and the Ki (Cannabinoid receptor 2 [1]) was 0.164 µM.

`Cc1ccc(Cn2cc(C(=O)Nc3cccc4ccccc34)cc2-c2ccc(Cl)c(C)c2)cc1` was tested, and the Ki (Cannabinoid receptor 1) was > 5 µM and the Ki (Cannabinoid receptor 2 [1]) was > 5 µM.

For `Cc1ccc(Cn2cc(CN3CCN(c4ccc(Cl)cc4)CC3)cc2-c2ccc(Cl)c(C)c2)cc1`, the Ki (Cannabinoid receptor 1) was > 5 µM and the Ki (Cannabinoid receptor 2 [1]) was > 5 µM.

In the case of `Cc1ccc(Cn2cc(C(=O)NN3CCCCC3)cc2-c2ccc(Cl)c(C)c2)cc1`, the Ki (Cannabinoid receptor 1) is reported as > 5 µM and the Ki (Cannabinoid receptor 2 [1]) is reported as > 5 µM.

`Cc1ccc(Cn2cc(C(=O)NC3CCCCC3)cc2-c2ccc(Cl)c(C)c2)cc1` was tested, and the Ki (Cannabinoid receptor 1) was > 5 µM and the Ki (Cannabinoid receptor 2 [1]) was 0.244 µM.

`Cc1ccc(Cn2nc(C(=O)N[C@@H]3C(C)(C)[C@@H]4CC[C@@]3(C)C4)cc2-c2ccc(Cl)c(C)c2)cc1` was tested, and the inhibition [6] was “Active”.

With `Cc1ccc(Cn2cc(C(=O)NN3CCCC3)cc2-c2ccc(Cl)c(C)c2)cc1` the Ki (Cannabinoid receptor 1) was > 5 µM and the Ki (Cannabinoid receptor 2 [1]) was > 5 µM.

With `Cc1ccc(Cn2cc(C(=O)N3CCN(c4ccccc4Cl)CC3)cc2-c2ccc(Cl)c(C)c2)cc1` the Ki (Cannabinoid receptor 1) was > 5 µM and the Ki (Cannabinoid receptor 2 [1]) was 1.71 µM.
